RGS4 inh = inhibitors of human RGS4 | P49798 | HEK293 M3R/RGS4 inducible, Fluo-4 calcium flux; stronger effect = higher value; triggered by carbachol at its EC20 | B-score at 10 µM | hit rate 0.45% among 310,000 | AID 463165;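 active = B-score, a plate-corrected calcium signal, over three deviations above library mean, with baseline fluorescence within five deviations of library mean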;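 note: RGS4 expression induced by doxycycline in cells with stable M3 receptor; B-score is computed from the integrated fluorescence ratio over baseline after carbachol; higher B-score means a larger calcium signal and so more RGS4 inhibition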
Target sequence (P49798 whole entry, looked up): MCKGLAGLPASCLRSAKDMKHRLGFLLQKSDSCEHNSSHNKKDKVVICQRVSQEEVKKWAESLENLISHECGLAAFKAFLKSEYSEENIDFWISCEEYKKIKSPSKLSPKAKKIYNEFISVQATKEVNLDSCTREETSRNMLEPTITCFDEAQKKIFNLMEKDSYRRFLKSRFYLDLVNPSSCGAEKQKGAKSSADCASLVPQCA
RGS4 act = RGS4 potentiation or activation; B-score at 10 µM; hit rate 0.92% among 310,000; HEK293 M3R/inducible RGS4, carbachol calcium flux Fluo4; stronger effect = lower value;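 active = B-score of the integrated calcium signal more than 4 SD below the library mean, with starting fluorescence not abnormally high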;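 note: negative B-score means reduced calcium response which marks RGS4 activation or potentiation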
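Test system: HEK293 cells with stable M3R and inducible RGS4; also added: carbachol at ECmax as muscarinic agonist stimulus; schedule: dye loading 30 min 37 °C, buffer rest 30 min RT; technique: kinetic calcium fluorescence imaging with Fluo4-AM dye, 2 µM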
MrgX1 agonist = activates human MrgX1 receptor signaling. Q96LB2. hit rate 0.44% among 310,000. MrgX1-HEK293 cells, Fluo-4 calcium fluorescence, agonist mode; stronger effect = higher value. AID 588627. B-score at 10 µM;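 active = calcium response B-score plate-corrected fluorescence ratio at least 3 library SD, with starting fluorescence B-score inside 5 SD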
Target sequence (Q96LB2 whole entry, looked up): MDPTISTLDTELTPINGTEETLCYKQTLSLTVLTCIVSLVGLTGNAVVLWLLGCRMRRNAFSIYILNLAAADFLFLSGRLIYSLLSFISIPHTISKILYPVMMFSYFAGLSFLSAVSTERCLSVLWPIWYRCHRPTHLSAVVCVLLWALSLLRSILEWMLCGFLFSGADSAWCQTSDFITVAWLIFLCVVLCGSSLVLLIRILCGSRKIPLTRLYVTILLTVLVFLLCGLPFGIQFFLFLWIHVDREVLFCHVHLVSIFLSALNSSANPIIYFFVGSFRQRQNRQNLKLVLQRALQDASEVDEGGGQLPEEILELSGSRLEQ
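Material: MrgX1-expressing HEK293 cells; input: 15,000 cells per well; doses: test compound given as first of three sequential additions; schedule: overnight plating before 1 h dye loading; technique: Fluo-4 NW calcium-flux fluorescence, kinetic read; evaluation: baseline-normalised fluorescence change ratio, B-scored; control set: plate-wise positive and negative controls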
MrgX1 antag = human MrgX1 receptor antagonism, primary screen; Q96LB2; MRGX1-HEK293 calcium flux, Fluo-4, BAM8-22 antagonism; stronger effect = lower value; B-score at 10 µM; hit rate 1.3% among 310,000; AID 588676;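 active = calcium-response B-score plate-corrected more than 3 library SD below zero, starting fluorescence within 5 deviations, no agonist response on first addition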;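 note: peak minus trough fluorescence over baseline after final BAM8-22 challenge near maximal dose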
Lipid droplet = hepatic lipid droplet formation modulation; AML12 mouse hepatocytes, oleate lipid droplets, BODIPY imaging; inhibition, % at 6.5 µM; hit rate 0.4% among 240,000;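 active = lipid droplet intensity inhibited by at least 50%, with more than 500 cells counted; inconclusive = wells with under 300 cells, treated as cytotoxic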
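Material: mouse AML12 hepatocyte cell line, fixed after treatment; Timing: compound with oleate, overnight; Technique: high-content imaging of BODIPY-stained droplets and DAPI nuclei; Probe or stimulus: oleate, 100 µM final; Dosing: compound at 6.5 µM only.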
MrgX1 allo act = human MrgX1 positive allosteric modulation, primary screen | Q96LB2 | MrgX1-HEK293, Fluo-4 calcium flux, FDSS; stronger effect = higher value | B-score at 10 µM | hit rate 0.63% among 310,000 | AID 588675;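 active = plate-corrected calcium response at least 3 library SD above typical, normal starting fluorescence, not activating the receptor alone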;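 note: compound read alongside a low EC10 to EC30 dose of BAM8-22 agonist; peak minus trough fluorescence over baseline measured at the second addition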
Starred values were filed as active, the others as inactive; i = inactive; ? = inconclusive; · = no result given. In the library only some 3.8% were active in any assay of this set; here they are far more common.

SMILES	RGS4 inh	RGS4 act	MrgX1 agonist	MrgX1 antag	Lipid droplet	MrgX1 allo act
CCCCCn1c(N2CCC(Cc3ccccc3)CC2)nc2c1c(=O)[nH]c(=O)n2C	i	-9*	i	i	·	i
O=C(Cn1cnc2ccccc2c1=O)NCc1cccs1	i	i	i	i	-4	i
O=C(Nc1ccc(F)cc1)c1ccc(CN2CCc3ccccc3C2)cc1	i	i	i	i	·	i
O=C(Nc1ccc2c(c1)OCO2)c1cc2ncc(Br)cn2n1	i	i	·	·	69*	·
CCc1ccc(OCC(=O)NNC(=O)Cc2ccc(S(=O)(=O)N3CCOCC3)s2)cc1	i	i	i	-6.9*	·	i
COc1ccccc1/C=C/C(=O)OCC(=O)NNC(=O)c1ccccc1	i	i	i	-5.2*	-2	i
CC(=O)N(c1nc(/C=C\C(=O)O)cs1)c1ccccc1F	i	i	32*	i	-1	i
NS(=O)(=O)c1ccc(CCNCc2cc(Br)ccc2OCc2ccccc2F)cc1	i	i	i	-4.7*	-18	i
COc1ccc(N/C=C2\C(=O)CCc3c2oc2cc(Cl)c(O)c(Cl)c32)cc1	i	i	i	-5*	17	i
O=C(CC(Sc1ccc(Br)cc1)C(=O)O)c1ccc(Br)cc1 (configuration not stated)	6.9*	i	i	i	·	i
COC(=O)CS(=O)(=O)c1nnc([C@H](Cc2ccccc2)NC(=O)OC(C)(C)C)o1	i	i	30*	i	3	i
N#C/C(C(N)=O)=C1/CCc2ccccc2N1	i	i	i	-4.9*	-3	i
O=C(c1ccc([N+](=O)[O-])s1)N1CCCc2ccccc21	i	-7.7*	i	i	-3	i
O=C1CSC(c2cccc([N+](=O)[O-])c2)N1c1ccccc1 (configuration not stated)	i	-7.5*	i	i	1	i
CCOC(=O)NC(=O)COC(=O)CNC(=O)c1ccc(OCC)c(OCC)c1	i	i	i	i	26	8.9*
Cc1nn2c3ccccc3n(CCN3CCCCC3)c2nc1=O	i	i	i	-6*	9	i
N#Cc1c(-c2ccccc2)cc(C2CC2)nc1N	i	i	i	i	·	i
C=CC(c1ccccc1)C(C(=O)c1ccccc1)N(C)C (configuration not stated)	·	·	·	·	-5	·
Cc1cc2oc(=O)cc(CN3CCCCC3)c2cc1C(C)C	i	i	51*	i	-13	i
CCn1nnnc1SCC(=O)N1CCCCC1	i	i	i	i	·	i
COc1ccc(Cl)cc1S(=O)(=O)N1CCCC(C(=O)N2CCCC2)C1 (configuration not stated)	i	i	i	i	31	i
CC(=O)c1ccc(OCc2cc(C(=O)N3CCN(C4CCCC4)C(=O)C3)no2)cc1	i	i	i	i	5	i
CC(C)CN(CC(C)C)S(=O)(=O)N1CCC(C(=O)NCCc2ccc(Cl)cc2)CC1	i	i	i	-7.6*	-1	i
CCn1cc(S(=O)(=O)N2CCN(c3ccc(Cl)cc3)CC2)cn1	i	i	i	i	2	i
O=c1[nH]c(C2CCN(S(=O)(=O)c3cccc([N+](=O)[O-])c3)CC2)nc2c1nnn2Cc1ccccc1	i	i	i	i	7	i
SMILES	RGS4 inh	RGS4 act	MrgX1 agonist	MrgX1 antag	Lipid droplet	MrgX1 allo act
Cc1ccc(-n2nc3c(=O)n(C(C)C(=O)NCc4ccc(Cl)cc4)nc(C)c3c2C)cc1 (configuration not stated)	i	i	i	i	1	i
Cc1nc(N2CCN(c3ccccn3)CC2)c2c(C)c(C(=O)N3CCN(c4cccc(Cl)c4)CC3)sc2n1	i	-7.1*	i	i	-23	i
CCN(CCCNC(=O)CCCCn1c(=O)[nH]c2ccccc2c1=O)c1ccccc1	i	i	i	-5*	·	i
Cc1cccc(N2CCN(C(=O)c3cn(C)c(=O)c4c3c3ccccc3n4C)CC2)c1C	i	i	i	i	·	9.5*
CC(=O)Nc1cc2c(cc1Br)OCCO2	i	i	i	i	-4	i
COc1ccc(C2=NC(=O)/C(=C\c3cc(OC)c(OC)c(OC)c3)O2)cc1	·	·	i	i	-2	i
COc1cc([N+](=O)[O-])ccc1NC(=O)Nc1cccnc1	i	i	i	i	2	i
CC(C(=O)N(C)c1ccccc1)N1CCN(C(=O)c2ccccc2)CC1 (configuration not stated)	i	i	i	i	-2	i
Cc1cccc(N2CCN(C(=O)c3ccc4nc(-c5ccco5)c(-c5ccco5)nc4c3)CC2C)c1 (configuration not stated)	i	i	i	-7.6*	·	i
COc1ccc(C(=O)COC(=O)CCN2C(=O)[C@@H]3[C@H](C2=O)[C@@H]2C[C@H]3C(Br)C2Br)cc1 (some centres not stated)	i	i	i	i	-2	i
COc1cc(/C=C2\C(=O)NN(c3ccccc3)C2=O)ccc1OCC(N)=O	i	i	i	i	3	i
COCCCNC(=O)CCCn1c(=O)[nH]c2ccccc2c1=O	i	i	i	i	·	i
OCCC1CN(Cc2nc(-c3ccccc3)cs2)CCN1C1CCCC1 (configuration not stated)	i	-7.2*	i	i	-16	i
Cn1cnnc1SCC(=O)c1ccc(OC(F)F)cc1	i	i	i	i	14	i
COC(=O)c1[nH]c2ccccc2c1NC(=O)CNC1CCCCC1	i	-7*	i	i	-12	i
O=C(O)c1cc([N+](=O)[O-])cc2c1C=Cc1ccccc1O2	i	i	i	i	4	i
COc1cc2nc(SCc3c(C)noc3C)n(CCC3=CCCCC3)c(=O)c2cc1OC	i	-8.2*	i	i	·	i
O=C(Nc1cccc(C(F)(F)F)c1)N1CCC(c2nc(-c3ccc(F)cc3)no2)CC1	i	-9.3*	i	i	-52	i

Bioassay records deposited in PubChem BioAssay by several laboratories.
